Screening results: PubChem, several laboratories
MrgX1 antagonist – antagonists of human MrgX1 receptor, primary screen, HEK293 cells, Fluo-4 calcium flux; Mas-related G-protein coupled receptor member X1 (Homo sapiens), Q96LB2; BAM8-22 antagonism; stronger effect = lower value; B-score at 10 µM; actives 1.3% (n = 310,000); AID 588676, 2011;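 active = calcium-response B-score plate-corrected more than 3 library SD below zero, starting fluorescence within 5 deviations, no agonist response on first addition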;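 note: peak minus trough fluorescence over baseline after final BAM8-22 challenge near maximal dose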
KCC2 mod – KCC2 cotransporter modulators, thallium flux, primary screen, cell-based, HEK293 KCC2, FluoZin-2 fluorescence, MLSMR; KCC2 cells, thallium flux FluoZin-2 fluorescence; B-score of Tl+ flux slope (higher = more flux/activation; lower = inhibition) at 10 µM; actives 2.2% (n = 190,000); AID 1456, 2008;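 active = thallium flux slope and its plate-corrected score both differing from the plate sample mean at a set confidence after two filtering rounds, in either direction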;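 note: slope of fluorescence scaled to starting intensity during 10 to 20 s after thallium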
Target sequence (Q9H2X9 whole entry, looked up): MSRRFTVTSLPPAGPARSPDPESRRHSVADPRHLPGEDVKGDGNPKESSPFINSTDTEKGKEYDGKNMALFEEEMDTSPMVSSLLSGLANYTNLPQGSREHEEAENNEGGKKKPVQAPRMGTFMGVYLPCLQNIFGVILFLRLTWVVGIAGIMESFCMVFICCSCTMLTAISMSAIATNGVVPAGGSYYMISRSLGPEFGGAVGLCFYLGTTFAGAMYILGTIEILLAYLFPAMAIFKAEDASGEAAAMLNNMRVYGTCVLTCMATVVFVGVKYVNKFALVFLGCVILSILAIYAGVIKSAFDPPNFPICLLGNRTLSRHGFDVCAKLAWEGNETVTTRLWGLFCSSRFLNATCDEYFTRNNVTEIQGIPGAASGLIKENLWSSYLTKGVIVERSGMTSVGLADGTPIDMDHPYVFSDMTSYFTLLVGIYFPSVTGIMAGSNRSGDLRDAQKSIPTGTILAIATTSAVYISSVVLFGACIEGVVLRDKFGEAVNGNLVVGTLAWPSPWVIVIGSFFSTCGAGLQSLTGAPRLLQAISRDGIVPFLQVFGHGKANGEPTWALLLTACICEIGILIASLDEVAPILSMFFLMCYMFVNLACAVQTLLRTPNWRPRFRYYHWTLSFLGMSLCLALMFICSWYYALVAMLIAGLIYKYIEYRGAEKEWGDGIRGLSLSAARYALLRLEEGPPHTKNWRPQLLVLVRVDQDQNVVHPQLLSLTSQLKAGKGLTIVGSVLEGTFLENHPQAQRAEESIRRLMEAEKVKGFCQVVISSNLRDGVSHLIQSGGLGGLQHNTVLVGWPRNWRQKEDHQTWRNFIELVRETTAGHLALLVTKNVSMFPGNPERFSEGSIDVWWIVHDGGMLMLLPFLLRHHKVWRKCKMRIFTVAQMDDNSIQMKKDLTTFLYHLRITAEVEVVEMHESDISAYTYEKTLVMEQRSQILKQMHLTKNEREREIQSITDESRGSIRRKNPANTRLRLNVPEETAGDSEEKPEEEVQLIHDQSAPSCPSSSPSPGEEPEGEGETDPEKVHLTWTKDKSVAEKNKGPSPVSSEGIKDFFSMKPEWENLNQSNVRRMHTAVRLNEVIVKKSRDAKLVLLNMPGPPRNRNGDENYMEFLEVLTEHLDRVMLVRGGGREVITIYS
MrgX1 PAM – positive allosteric modulators of MrgX1, primary screen, HEK293 cells, Fluo-4 calcium flux. Mas-related G-protein coupled receptor member X1 (Homo sapiens), Q96LB2. FDSS; stronger effect = higher value. B-score at 10 µM. actives 0.63% (n = 310,000). AID 588675, 2011;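 active = plate-corrected calcium response at least 3 library SD above typical, normal starting fluorescence, not activating the receptor alone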;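 note: compound read alongside a low EC10 to EC30 dose of BAM8-22 agonist; peak minus trough fluorescence over baseline measured at the second addition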
MrgX1 ag – agonists of human MrgX1 receptor, primary screen, HEK293 cells, Fluo-4 calcium flux; B-score at 10 µM; actives 0.44% (n = 310,000); Fluo-4 calcium fluorescence, agonist mode; stronger effect = higher value; Mas-related G-protein coupled receptor member X1 (Homo sapiens), Q96LB2;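 active = calcium response B-score plate-corrected fluorescence ratio at least 3 library SD, with starting fluorescence B-score inside 5 SD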
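Material: HEK293 cells stably expressing human MrgX1 receptor | Quantity: 15,000 cells per well | Times: Cells plated overnight, dye loaded 0.5 h 37 °C, 0.5 h room temperature | Measured by: Kinetic Fluo-4 NW fluorescence of intracellular calcium | Control set: Positive and negative controls per plate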
RGS4 inh – RGS4 inhibitors, primary screen, cell-based, HEK293 M3R inducible RGS4, calcium flux; Regulator of G-protein signaling 4 (Homo sapiens), P49798; Fluo-4 calcium flux; stronger effect = higher value; triggered by carbachol at its EC20; B-score at 10 µM; actives 0.45% (n = 310,000);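 active = B-score, a plate-corrected calcium signal, over three deviations above library mean, with baseline fluorescence within five deviations of library mean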;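 note: RGS4 expression induced by doxycycline in cells with stable M3 receptor; B-score is computed from the integrated fluorescence ratio over baseline after carbachol; higher B-score means a larger calcium signal and so more RGS4 inhibition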
RGS4 pot – RGS4 potentiators or activators, primary screen, cell-based, HEK293 M3R inducible RGS4, calcium flux; carbachol calcium flux Fluo4; stronger effect = lower value; B-score at 10 µM; actives 0.92% (n = 310,000);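 active = B-score of the integrated calcium signal more than 4 SD below the library mean, with starting fluorescence not abnormally high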;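 note: negative B-score means reduced calcium response which marks RGS4 activation or potentiation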
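Assay system: HEK293 FlpIn-TREx cells, stable M3R, doxycycline-inducible RGS4 / Probe or stimulus: carbachol, ECmax concentration / Times: overnight RGS4 induction, 30 min dye load 37 °C, 20 min compound RT / Signal: kinetic calcium fluorescence imaging with Fluo4-AM dye, 2 µM / Measure: Agonist-evoked peak-minus-minimum fluorescence over baseline, integrated ratio, B score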
MrgX1 antag conf – MrgX1 receptor antagonists, duplicate retest, confirmation, HEK293 cells, Fluo-4 calcium flux | shares compounds with MrgX1 antagonist | BAM8-22 calcium flux; stronger effect = lower value | remaining BAM8-22 calcium response % of control (stronger effect = lower value), % at 10 µM | actives 19% (n = 2,300) | AID 602420, 2012;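 active = remaining agonist calcium response no higher than 100% minus 3 SD of agonist-only control wells, with starting fluorescence near control levels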;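 note: agonist BAM8-22 given at a near maximal EC90 to ECmax level; peak minus minimum fluorescence divided by baseline after agonist addition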
HEK293 Ca flux – nonspecific calcium signal in parental HEK293, confirmation, counter-screen for MrgX1 antagonist project, parental HEK293 cells, Fluo-4 calcium flux | shares compounds with MrgX1 antagonist | Fluo-4 calcium fluorescence, FDSS | fluorescence ratio F(max-min)/F0 at 10 µM | actives 2% (n = 4,000) | AID 624111, 2012;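 active = duplicate-averaged calcium fluorescence ratio at least three times the standard deviation of buffer wells, a nonspecific response in parental cells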
HEK293 Ca counter – calcium response in parental HEK293 cells, primary screen, counter-screen for MrgX1 allosteric activator project, cell-based, Fluo-4 calcium flux, duplicate; AID 624114, 2012; Fluo-4 fluorescence ratio; stronger effect = higher value; shares compounds with MrgX1 antagonist; fluorescence ratio F(max-min)/F0 at 10 µM; actives 0.4% (n = 4,000);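 active = calcium fluorescence ratio, averaged over duplicates, at least 3 SD of the buffer-well ratio, meaning a nonspecific response in receptor-free cells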;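 note: untransfected parental HEK293 lacking MrgX1 used as counterscreen for MrgX1 allosteric activators; fluorescence change taken during the second addition on a kinetic imager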
HEK293 Ca cntr2 – calcium response in parental HEK293 cells, primary screen, counter-screen for MrgX1 agonist project, cell-based, Fluo-4 calcium flux, duplicate, agonist mode; shares compounds with MrgX1 antagonist; Fluo-4 calcium fluorescence (FDSS); stronger effect = higher value; fluorescence ratio F(max-min)/F0 at 10 µM; actives 8.7% (n = 4,000);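 active = calcium fluorescence ratio at least three times the spread of buffer wells, meaning a non-specific response in parental cells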
A number is an active result; - = inactive; . = not tested or not shown. The list is not random: actives were taken first. Their share in the collection is about 4.7%.

SMILES	MrgX1 antagonist	KCC2 mod	MrgX1 PAM	MrgX1 ag	RGS4 inh	RGS4 pot	MrgX1 antag conf	HEK293 Ca flux	HEK293 Ca counter	HEK293 Ca cntr2
N#Cc1cc(-c2ccccc2)nnc1Sc1ccccc1	-4.88	.	-	-	-	-	79.4%	-	-	-
CCC(C)(C)n1nnnc1C(c1ccc2ncccc2c1)N1CCN(Cc2ccc3c(c2)OCO3)CC1 (centres undefined)	-	.	-	-	-	-	.	.	.	.
COc1ccc(N(CC(=O)NCc2ccco2)C(=O)CCC(=O)Nc2nccs2)cc1	-	.	-	-	-	-	.	.	.	.
CC/C(=N\NC(=O)c1nnn(-c2nonc2N)c1CN(C)c1ccccc1)c1ccccc1	-	.	-	-	-	-	.	.	.	.
O=C(Nc1ccc2c(c1)OCO2)N1CCN(c2ccc(F)cc2)CC1	-4.7	-	-	-	-	-	83.3%	-	-	-
Cc1cccc(CSC2=NCCN2S(=O)(=O)c2ccc(F)cc2)c1	-	.	-	-	-	-	.	.	.	.
O=C(Nc1ccc(S(=O)(=O)N2CCc3ccccc32)cc1)c1ccco1	-4.8	-	-	-	-	-	-	-	-	-
O=C1CC(c2cccc(Oc3ccccc3)c2)NC(=O)N1 (centres undefined)	-8.2	-	-	-	-	-	-	-	-	-
Cc1ccccc1C(=O)N1CCCC(N2CCN(Cc3ccc4c(c3)OCO4)CC2)C1 (centres undefined)	-	.	-	-	-	-	.	.	.	.
O=C1CSC(=S)N1/N=C/c1cc(Br)c(O)c(Br)c1	-	.	-	-	-	-	.	.	.	.
O=S(=O)(Nc1nc(-c2ccccc2)cs1)c1cccc(C(F)(F)F)c1	-7.4	.	-	-	-	-	-	-	-	-
CCC(C)(C)n1nnnc1C(c1ccc(C)cc1)N1CCN(Cc2ccc3c(c2)OCO3)CC1 (centres undefined)	-6.2	-	-	-	-	-	-	-	-	-
Nc1nc(Cl)cc(NCCc2ccc(O)cc2)n1	-5.83	-	-	-	-	-	-	-	-	-
Cc1ccc(S(=O)(=O)N(CC(=O)Nc2ccccc2C(=O)O)c2cccc(Cl)c2C)cc1	-7.1	-	-	-	-	-	-	-	-	-
C=CCn1c(O)c(N=NC(=O)c2cccnc2)c2cc(Br)ccc21	-	-	-	-	-	-	.	.	.	.
CN1CCC(Oc2ccccc2Sc2ccc(C(F)(F)F)cc2)CC1	-	-	-	-	-	-	.	.	.	.
CC1(c2ccc(OC(F)F)cc2)NC(=O)N(CC(=O)Nc2ccc(S(N)(=O)=O)cc2)C1=O (centres undefined)	-6.9	-	-	-	-	-	-	-	-	-
O=C(Nc1ccc2c(c1)oc1ccccc12)C1CC1	-	-	-	-	-	-	.	.	.	.
CCCOc1ccc(Br)cc1CSC(=N)N	-4.6	-	-	-	-	-	-	-	-	-
Nc1c(C(=O)NCc2ccco2)c2nc3ccccc3nc2n1CCc1ccccc1F	-7.51	-	-	-	-	-	-	-	-	-
CCCOC(=O)c1ccc(NC(=O)C(CC)CC)cc1	-6.4	-	-	-	-	-	-	-	-	-
CCOC(=O)c1ccc2c(c1)nc(COc1ccc3ccccc3c1)n2CC	-5.2	.	-	-	-	-7.3	-	-	-	-
Cc1c(C)c2c(OCC(=O)N[C@@H](CC(C)C)C(=O)O)cc3c(c2oc1=O)CCC(C)(C)O3	-	.	-	-	-	-	.	.	.	.
CCOC(=O)N1CCC(=NNC(=O)NC2CCCCC2)CC1	-21	-	-	-	-	-	-	-	-	-
CCc1ccc(C2CC(c3ccccc3Cl)Nc3nc(N)nn32)cc1 (centres undefined)	-5.1	-	-	-	-	-	-	-	-	-
SMILES	MrgX1 antagonist	KCC2 mod	MrgX1 PAM	MrgX1 ag	RGS4 inh	RGS4 pot	MrgX1 antag conf	HEK293 Ca flux	HEK293 Ca counter	HEK293 Ca cntr2
CCSC(=Nc1ccccc1)N1CCOCC1	-	.	-	-	-	-	.	.	.	.
COc1ccc(-n2nc3c(c2NC(=O)c2ccc(S(=O)(=O)N4CCOCC4)cc2)CS(=O)C3)cc1 (centres undefined)	-	-	-	-	-	-	.	.	.	.
COc1ccc(C2(C)NC(=O)N(CC(=O)NCc3ccccc3F)C2=O)cc1 (centres undefined)	-	.	-	-	-	-	.	.	.	.
Cc1ccc(Cn2c(O)c(N=NC(=S)Nc3ccccc3F)c3ccccc32)cc1	-	-	-	-	-	-	.	.	.	.
COc1ccc(-c2csc(NC(=O)c3ccccc3NS(=O)(=O)c3ccc(C)cc3)n2)cc1	-9	-	-	-	-	-	61%	-	-	-
NC(=O)c1c(/N=C/c2cccnc2)sc2c1CCCC2	-	-	-	-	-	-	.	.	.	.
CCOc1ccc(OCC)c(NC(=O)Nc2ccc3c(c2)N(C)C(=O)CS3)c1	-6.3	-	-	-	-	-	80%	-	-	-
COC(=O)[C@@H](NC(=O)N1CCN(C(=O)C2COc3ccccc3O2)CC1)C(C)C (some centres undefined)	-	.	-	-	-	-	.	.	.	.
CCCCn1c(N)c(N(CC(C)C)C(=O)c2ccc(C)c(S(=O)(=O)N3CCCCC3)c2)c(=O)[nH]c1=O	-	.	-	-	-	-	.	.	.	.
CCOc1ccc(NC(=S)N2CCC(NC(=O)c3ccco3)CC2)cc1	-	.	-	-	-	-	.	.	.	.
Cc1ccc(N2CCC(N3CCN(C)C(CCO)C3)CC2)cc1 (centres undefined)	-5	.	-	-	-	-	-	-	-	-
Cc1ncc(CN2CCCC(C(=O)Nc3ccc(-c4cccc(F)c4)cc3)C2)cn1 (centres undefined)	-	.	-	-	-	-	.	.	.	.
COC(=O)/C(=C\Nc1ccccc1N)c1ncc(C(F)(F)F)cc1Cl	-4.54	-	-	-	-	-	-	-	-	-
Cc1occc1C(=O)Nc1cnn(CCCC(=O)O)c1	-4.9	.	-	-	-	-	-	-	-	-
CCC(C)C(NC(=O)c1ccc(Cl)cc1)C(=O)Nc1cccnc1 (centres undefined)	-7.6	-	-	-	-	-	-	-	-	-
